# Measurements: ChEMBL document CHEMBL1159028, “Antimicrobial agents from Licaria puchuri-major and their synergistic effect with polygodial” (1992)
# System: Cutibacterium acnes
# Test: Antimicrobial activity against Propionibacterium acnes ATCC 11827 after 2 days by twofold serial broth dilution method
# Format: functional
# Conditions: ATCC 11827, 48 h
# Outline: (§1)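 ATCC strains were revived from freeze-dried stock, then grown in medium of 0.8% nutrient broth, 0.5% yeast extract and 0.1% glucose. Twofold serial broth dilution used compound in DMF (1% DMF final), with a top concentration of 800 µg/ml. Cultures were stationary for 2 days, and growth was read as turbidity at OD 660 nm. MIC was the lowest concentration with no growth.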
row,SMILES,MIC [µg/mL]
1,C/C=C/c1ccc(OC)cc1 [ANETHOLE],100
2,CCCCCCCCCCCC(=O)O [DODECANOATE],50
3,C=CCc1ccc(O)c(OC)c1 [EUGENOL],50
4,CC12CCC(CC1)C(C)(C)O2 [EUCALYPTOL],800
5,C=CCc1ccc(OC)c(OC)c1 [METHYLEUGENOL],200
6,CC1=CCC(O)(C(C)C)CC1 (centres undefined) [TERPINEOL],800
7,CC(C)=CCC/C(C)=C/CO [GERANIOL],200

# System: Cyberlindnera jadinii
# Test: Antimicrobial activity against Candida utilis ATCC 9226 after 2 days by twofold serial broth dilution method
# Format: functional
# Conditions: Williopsis jadinii, ATCC 9226, 48 h
# Outline: (§2)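 Yeasts were grown in 2.5% malt extract broth. Twofold serial broth dilution used compound in DMF (1% DMF final), with a top concentration of 800 µg/ml. After 2 days of stationary culture, turbidity was read at OD 660 nm. MIC was the lowest concentration with no growth. Checkerboard combinations with polygodial were tested at least twice per fungus.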
row,SMILES,MIC [µg/mL]
1,C/C=C/c1ccc(OC)cc1 [ANETHOLE],200
2,CCCCCCCCCCCC(=O)O [DODECANOATE],> 800
3,C=CCc1ccc(O)c(OC)c1 [EUGENOL],800
4,CC12CCC(CC1)C(C)(C)O2 [EUCALYPTOL],> 800
5,C=CCc1ccc(OC)c(OC)c1 [METHYLEUGENOL],800
6,CC1=CCC(O)(C(C)C)CC1 (centres undefined) [TERPINEOL],800
7,CC(C)=CCC/C(C)=C/CO [GERANIOL],400

# System: Bacillus subtilis
# Test: Antimicrobial activity against Bacillus subtilis ATCC 9372 after 2 days by twofold serial broth dilution method
# Format: functional
# Conditions: ATCC 9372, 48 h
# Outline: as §1
row,SMILES,MIC [µg/mL]
1,C/C=C/c1ccc(OC)cc1 [ANETHOLE],400
2,CCCCCCCCCCCC(=O)O [DODECANOATE],> 800
3,C=CCc1ccc(O)c(OC)c1 [EUGENOL],400
4,CC12CCC(CC1)C(C)(C)O2 [EUCALYPTOL],> 800
5,C=CCc1ccc(OC)c(OC)c1 [METHYLEUGENOL],800
6,CC1=CCC(O)(C(C)C)CC1 (centres undefined) [TERPINEOL],> 800
7,CC(C)=CCC/C(C)=C/CO [GERANIOL],400

# System: Malassezia furfur
# Test: Antimicrobial activity against Pityrosporum ovale ATCC 14521 by twofold serial broth dilution method
# Format: functional
# Conditions: not given
# Outline: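 Medium: 1% bactopeptone, 0.5% yeast extract, 1% glucose and 0.1% corn oil. Twofold broth dilution used compound in DMF (1% final), with a top concentration of 800 µg/ml. Culture was stationary for 2 days, and growth was scored visually. MIC was the lowest concentration without growth. Checkerboard combinations with polygodial were tested at least twice.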
row,SMILES,MIC [µg/mL]
1,C/C=C/c1ccc(OC)cc1 [ANETHOLE],100
2,CCCCCCCCCCCC(=O)O [DODECANOATE],> 800
3,C=CCc1ccc(O)c(OC)c1 [EUGENOL],100
4,CC12CCC(CC1)C(C)(C)O2 [EUCALYPTOL],> 800
5,C=CCc1ccc(OC)c(OC)c1 [METHYLEUGENOL],200
6,CC1=CCC(O)(C(C)C)CC1 (centres undefined) [TERPINEOL],100
7,CC(C)=CCC/C(C)=C/CO [GERANIOL],100

# System: Corynebacterium ammoniagenes
# Test: Antimicrobial activity against Brevibacterium ammoniagenes ATCC 6872 after 2 days by twofold serial broth dilution method
# Format: functional
# Conditions: ATCC 6872, 48 h
# Outline: as §1
row,SMILES,MIC [µg/mL]
1,C/C=C/c1ccc(OC)cc1 [ANETHOLE],200
2,CCCCCCCCCCCC(=O)O [DODECANOATE],> 800
3,C=CCc1ccc(O)c(OC)c1 [EUGENOL],800
4,CC12CCC(CC1)C(C)(C)O2 [EUCALYPTOL],> 800
5,C=CCc1ccc(OC)c(OC)c1 [METHYLEUGENOL],800
6,CC1=CCC(O)(C(C)C)CC1 (centres undefined) [TERPINEOL],> 800
7,CC(C)=CCC/C(C)=C/CO [GERANIOL],400

# System: Escherichia coli
# Test: Antimicrobial activity against Escherichia coli ATCC 9637 after 2 days by twofold serial broth dilution method
# Format: functional
# Conditions: ATCC 9637, 48 h
# Outline: as §1
row,SMILES,MIC [µg/mL]
1,C/C=C/c1ccc(OC)cc1 [ANETHOLE],200
2,CCCCCCCCCCCC(=O)O [DODECANOATE],> 800
3,C=CCc1ccc(O)c(OC)c1 [EUGENOL],400
4,CC12CCC(CC1)C(C)(C)O2 [EUCALYPTOL],> 800
5,C=CCc1ccc(OC)c(OC)c1 [METHYLEUGENOL],800
6,CC1=CCC(O)(C(C)C)CC1 (centres undefined) [TERPINEOL],> 800
7,CC(C)=CCC/C(C)=C/CO [GERANIOL],800

# System: Penicillium chrysogenum
# Test: Antimicrobial activity against Penicillium chrysogenum ATCC 10106 after 5 days by twofold serial broth dilution method
# Format: functional
# Conditions: ATCC 10106, 120 h
# Outline: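 Mould was grown in 2.5% malt extract broth with shaking. Compound in DMF (1% final) was serially diluted twofold, to a maximum of 800 µg/ml. Growth was judged by eye after 5 days. MIC was the lowest concentration showing no growth.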
row,SMILES,MIC [µg/mL]
1,C/C=C/c1ccc(OC)cc1 [ANETHOLE],> 800
2,CCCCCCCCCCCC(=O)O [DODECANOATE],> 800
3,C=CCc1ccc(O)c(OC)c1 [EUGENOL],200
4,CC12CCC(CC1)C(C)(C)O2 [EUCALYPTOL],> 800
5,C=CCc1ccc(OC)c(OC)c1 [METHYLEUGENOL],800
6,CC1=CCC(O)(C(C)C)CC1 (centres undefined) [TERPINEOL],800
7,CC(C)=CCC/C(C)=C/CO [GERANIOL],200

# System: Streptococcus mutans
# Test: Antimicrobial activity against Streptococcus mutans ATCC 25175 after 2 days by twofold serial broth dilution method
# Format: functional
# Conditions: ATCC 25175, 48 h
# Outline: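 ATCC strain grown in 3.7% brain heart infusion broth. Twofold serial broth dilution used compound dissolved in DMF (1% DMF final), with a top concentration of 800 µg/ml. After 2 days of stationary culture, growth was read as turbidity at OD 660 nm. MIC was the lowest concentration with no growth.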
row,SMILES,MIC [µg/mL]
1,C/C=C/c1ccc(OC)cc1 [ANETHOLE],200
2,CCCCCCCCCCCC(=O)O [DODECANOATE],> 800
3,C=CCc1ccc(O)c(OC)c1 [EUGENOL],400
4,CC12CCC(CC1)C(C)(C)O2 [EUCALYPTOL],> 800
5,C=CCc1ccc(OC)c(OC)c1 [METHYLEUGENOL],400
6,CC1=CCC(O)(C(C)C)CC1 (centres undefined) [TERPINEOL],> 800
7,CC(C)=CCC/C(C)=C/CO [GERANIOL],200

# System: Klebsiella aerogenes
# Test: Antimicrobial activity against Enterobacter aerogenes ATCC 13048 after 2 days by twofold serial broth dilution method
# Format: functional
# Conditions: ATCC 13048, 48 h
# Outline: as §1
row,SMILES,MIC [µg/mL]
1,C/C=C/c1ccc(OC)cc1 [ANETHOLE],> 800
2,CCCCCCCCCCCC(=O)O [DODECANOATE],> 800
3,C=CCc1ccc(O)c(OC)c1 [EUGENOL],> 800
4,CC12CCC(CC1)C(C)(C)O2 [EUCALYPTOL],> 800
5,C=CCc1ccc(OC)c(OC)c1 [METHYLEUGENOL],> 800
6,CC1=CCC(O)(C(C)C)CC1 (centres undefined) [TERPINEOL],> 800
7,CC(C)=CCC/C(C)=C/CO [GERANIOL],> 800

# System: Saccharomyces cerevisiae
# Test: Antimicrobial activity against Saccharomyces cerevisiae ATCC 7754 after 2 days by twofold serial broth dilution method
# Format: functional
# Conditions: ATCC 7754, 48 h
# Outline: as §2
row,SMILES,MIC [µg/mL]
1,C/C=C/c1ccc(OC)cc1 [ANETHOLE],200
2,CCCCCCCCCCCC(=O)O [DODECANOATE],> 800
3,C=CCc1ccc(O)c(OC)c1 [EUGENOL],800
4,CC12CCC(CC1)C(C)(C)O2 [EUCALYPTOL],> 800
5,C=CCc1ccc(OC)c(OC)c1 [METHYLEUGENOL],800
6,CC1=CCC(O)(C(C)C)CC1 (centres undefined) [TERPINEOL],800
7,CC(C)=CCC/C(C)=C/CO [GERANIOL],400

# System: Staphylococcus aureus
# Test: Antimicrobial activity against Staphylococcus aureus ATCC 12598 after 2 days by twofold serial broth dilution method
# Format: functional
# Conditions: ATCC 12598, 48 h
# Outline: as §1
row,SMILES,MIC [µg/mL]
1,C/C=C/c1ccc(OC)cc1 [ANETHOLE],> 800
2,CCCCCCCCCCCC(=O)O [DODECANOATE],> 800
3,C=CCc1ccc(O)c(OC)c1 [EUGENOL],800
4,CC12CCC(CC1)C(C)(C)O2 [EUCALYPTOL],> 800
5,C=CCc1ccc(OC)c(OC)c1 [METHYLEUGENOL],800
6,CC1=CCC(O)(C(C)C)CC1 (centres undefined) [TERPINEOL],> 800
7,CC(C)=CCC/C(C)=C/CO [GERANIOL],800

# System: Pseudomonas aeruginosa
# Test: Antimicrobial activity against Pseudomonas aeruginosa ATCC 10145 after 2 days by twofold serial broth dilution method
# Format: functional
# Conditions: ATCC 10145, 48 h
# Outline: as §1
row,SMILES,MIC [µg/mL]
1,C/C=C/c1ccc(OC)cc1 [ANETHOLE],> 800
2,CCCCCCCCCCCC(=O)O [DODECANOATE],> 800
3,C=CCc1ccc(O)c(OC)c1 [EUGENOL],> 800
4,CC12CCC(CC1)C(C)(C)O2 [EUCALYPTOL],> 800
5,C=CCc1ccc(OC)c(OC)c1 [METHYLEUGENOL],> 800
6,CC1=CCC(O)(C(C)C)CC1 (centres undefined) [TERPINEOL],> 800
7,CC(C)=CCC/C(C)=C/CO [GERANIOL],> 800
